Experiment [1] deals with Epidermal growth factor receptor (Homo sapiens, UniProt P00533). The experiment is described as follows: Inhibition of EGFR (unknown origin) by ELISA method.
The next experiment concerns NCI-H1975. As to the kind of experiment: Antiproliferative activity against human NCI-H1975 cells assessed as growth inhibition. The format is functional. The method in brief:
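NCI-H1975 cells were grown in RPMI with 1 mM sodium pyruvate, 10% FBS and 1% penicillin-streptomycin, under humidified 5% CO₂ at 37 °C. Growth inhibition was read as GI₅₀.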

We go through 50 molecules from ChEMBL document CHEMBL3621102, “Structure-activity study of quinazoline derivatives leading to the discovery of potent EGFR-T790M inhibitors” (Eur J Med Chem, 2015).

Epidermal growth factor receptor, sequence (P00533 whole entry): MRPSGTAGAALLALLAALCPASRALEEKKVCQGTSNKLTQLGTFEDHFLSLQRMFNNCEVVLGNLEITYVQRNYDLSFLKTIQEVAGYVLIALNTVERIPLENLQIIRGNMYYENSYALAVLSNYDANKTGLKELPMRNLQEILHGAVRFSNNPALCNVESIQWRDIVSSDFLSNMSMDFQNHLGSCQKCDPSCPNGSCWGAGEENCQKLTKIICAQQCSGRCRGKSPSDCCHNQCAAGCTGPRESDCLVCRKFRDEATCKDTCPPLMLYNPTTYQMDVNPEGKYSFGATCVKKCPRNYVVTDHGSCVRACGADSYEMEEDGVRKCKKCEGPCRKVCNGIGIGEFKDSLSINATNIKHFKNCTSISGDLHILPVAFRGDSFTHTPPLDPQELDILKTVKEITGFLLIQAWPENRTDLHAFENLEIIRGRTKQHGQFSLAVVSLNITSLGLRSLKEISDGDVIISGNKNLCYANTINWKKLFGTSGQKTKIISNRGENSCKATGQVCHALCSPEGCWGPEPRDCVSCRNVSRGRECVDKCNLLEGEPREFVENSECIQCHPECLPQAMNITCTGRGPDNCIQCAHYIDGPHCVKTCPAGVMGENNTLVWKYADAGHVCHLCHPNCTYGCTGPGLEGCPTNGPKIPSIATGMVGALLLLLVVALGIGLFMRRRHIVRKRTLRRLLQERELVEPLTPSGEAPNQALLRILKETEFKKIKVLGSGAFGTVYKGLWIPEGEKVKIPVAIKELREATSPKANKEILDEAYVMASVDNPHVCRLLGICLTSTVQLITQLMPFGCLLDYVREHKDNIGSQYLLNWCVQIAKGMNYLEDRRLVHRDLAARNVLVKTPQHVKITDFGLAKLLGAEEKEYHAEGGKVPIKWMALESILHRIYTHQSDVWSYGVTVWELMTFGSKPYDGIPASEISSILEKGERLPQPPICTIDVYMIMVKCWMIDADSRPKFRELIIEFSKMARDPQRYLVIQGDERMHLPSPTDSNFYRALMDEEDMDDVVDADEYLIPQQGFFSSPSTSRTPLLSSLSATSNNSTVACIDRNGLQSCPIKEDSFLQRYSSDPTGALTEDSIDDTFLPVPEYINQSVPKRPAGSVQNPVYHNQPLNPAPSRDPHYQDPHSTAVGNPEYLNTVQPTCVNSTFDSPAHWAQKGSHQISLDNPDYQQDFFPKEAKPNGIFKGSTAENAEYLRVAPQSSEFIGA

As for `C#Cc1cccc(Nc2ncnc3cc(OC)c(NC(=O)/C=C/CN4CCCCC4)cc23)c1`, 2.7 nM corresponded to half-maximal inhibition in experiment [1] (IC50). In the experiment on NCI-H1975, the GI50 was found to be 48.9 nM. In experiment [1], `C=CC(=O)Nc1cc2c(Nc3ccc(Br)cc3F)ncnc2cc1O[C@H]1CCOC1` returned an IC50 of 121 nM. In experiment [1], `COCCOc1cc2ncnc(Nc3ccc(Br)cc3F)c2cc1NC(=O)/C=C/CN(C)C` returned an IC50 of 3 nM. On to `CN(C)C/C=C/C(=O)Nc1cc2c(Nc3ccc(OCc4ccccn4)c(Cl)c3)ncnc2cc1O[C@H]1CCOC1`, for which the IC50 in experiment [1] is 8.1 nM.

In experiment [1], `C#Cc1cccc(Nc2ncnc3cc(OCC)c(NC(=O)/C=C/CN4CCCCC4)cc23)c1` returned an IC50 of 6.1 nM. The GI50 in the experiment with NCI-H1975 was found to be 30.4 nM.

For `COCCOc1cc2ncnc(Nc3ccc(Cl)c(C(F)(F)F)c3)c2cc1NC(=O)/C=C/CN(C)C`, it took 574 nM to reach half-maximal inhibition in experiment [1] (IC50). Regarding `O=C(/C=C/CNC1CC1)Nc1cc2c(Nc3ccc(F)c(Cl)c3)ncnc2cc1OC(F)F`, half-maximal inhibition in experiment [1] (IC50) required 9.6 nM. Besides, the GI50 with NCI-H1975 amounted to 34.6 nM. `COc1cc2ncnc(Nc3ccc(F)c(Cl)c3)c2cc1NC(=O)/C=C/CN1CC[S+]([O-])CC1` displayed a concentration for half-maximal inhibition (IC50) in experiment [1] above 1000 nM. Consider `C#Cc1cccc(Nc2ncnc3cc(O[C@H]4CCOC4)c(NC(=O)/C=C/CN(C)C)cc23)c1`, for which the IC50 in experiment [1] worked out at 1.2 nM. As to `O=C(/C=C/CN(C1CC1)C1CC1)Nc1cc2c(Nc3ccc(F)c(Cl)c3)ncnc2cc1O[C@H]1CCOC1`, in experiment [1], the IC50 is above 1000 nM. As for `COc1cc2ncnc(Nc3ccc(F)c(Cl)c3)c2cc1NC(=O)/C=C/CN(C1CC1)C1CC1`, in experiment [1], the IC50 is above 1000 nM. For `C#Cc1cccc(Nc2ncnc3cc(O[C@H]4CCOC4)c(NC(=O)C=C)cc23)c1`, in experiment [1], the IC50 is 32.2 nM.

`C=CC(=O)Nc1cc2c(Nc3ccc(OCc4cccc(F)c4)cc3)ncnc2cc1O[C@H]1CCOC1` yielded an IC50 in experiment [1] of 72.2 nM. The molecule `CN(C)C/C=C/C(=O)Nc1cc2c(Nc3ccc(OCc4cccc(F)c4)c(Cl)c3)ncnc2cc1O[C@H]1CCOC1` displayed an IC50 in experiment [1] of 510 nM. As for `O=C(/C=C/CN1CCCCC1)Nc1cc2c(Nc3ccc(F)c(Cl)c3)ncnc2cc1O[C@H]1CCOC1`, the IC50 in experiment [1] came out at 5.3 nM. In addition, in the experiment with NCI-H1975, the GI50 amounted to 168 nM. Turning to `C#Cc1cccc(Nc2ncnc3cc(OCCOC)c(NC(=O)C=C)cc23)c1`, the IC50 in experiment [1] is 1.8 nM.

`COc1cc2ncnc(Nc3ccc(F)c(Cl)c3)c2cc1NC(=O)/C=C/CNC1CC(F)(F)C1`: it took 141 nM to reach half-maximal inhibition in experiment [1] (IC50). In addition, in the experiment on NCI-H1975, the GI50 was found to be 98.7 nM. The molecule `CN(C)C/C=C/C(=O)Nc1cc2c(Nc3ccc(OCc4ccccn4)cc3)ncnc2cc1O[C@H]1CCOC1` registered an IC50 in experiment [1] of 9 nM. In turn, `C=CC(=O)Nc1cc2c(Nc3ccc(OCc4cccc(F)c4)c(Cl)c3)ncnc2cc1O[C@H]1CCOC1` yielded a 50% inhibitory concentration (IC50) in experiment [1] of 560 nM. On to `O=C(/C=C/CNC1CC1)Nc1cc2c(Nc3ccc(F)c(Cl)c3)ncnc2cc1OCC(F)(F)F`, for which, in the experiment with NCI-H1975, the GI50 worked out at 20.3 nM. `COCCOc1cc2ncnc(Nc3ccc(F)c(C#N)c3)c2cc1NC(=O)/C=C/CN(C)C`: the IC50 in experiment [1] is above 1000 nM.

Molecule `CN(C)C/C=C/C(=O)Nc1cc2c(Nc3ccc(OCc4cccc(F)c4)cc3)ncnc2cc1O[C@H]1CCOC1` showed an IC50 in experiment [1] of 134 nM. In turn, `C=CC(=O)Nc1cc2c(Nc3ccc(F)c(C#N)c3)ncnc2cc1OCCOC` showed an IC50 in experiment [1] of 196 nM. Take `COc1cc2ncnc(Nc3ccc(F)c(Cl)c3)c2cc1NC(=O)/C=C/CN(C)C1CC1`: in experiment [1], the IC50 was determined as 26.9 nM. Further, in the experiment with NCI-H1975, the GI50 amounted to 32.2 nM. With `O=C1CCN(C/C=C/C(=O)Nc2cc3c(Nc4ccc(F)c(Cl)c4)ncnc3cc2O[C@H]2CCOC2)CC1`, the IC50 in experiment [1] came out at 520 nM. As for `COCCOc1cc2ncnc(Nc3ccc(F)c(Cl)c3)c2cc1NC(=O)/C=C/CN(C)C`, inhibition in experiment [1] was half-maximal at 1.2 nM (IC50).

For the molecule `C=CC(=O)Nc1cc2c(Nc3ccc(Cl)c(C(F)(F)F)c3)ncnc2cc1OCCOC`, the IC50 in experiment [1] is above 1000 nM. For `CCOc1cc2ncnc(Nc3ccc(F)c(Cl)c3)c2cc1NC(=O)/C=C/CN(C)C1CC1`, the IC50 in experiment [1] came to 5.5 nM. Further, the GI50 in the experiment on NCI-H1975 was determined as 160 nM. With `C=CC(=O)Nc1cc2c(Nc3ccc(NC(=O)C=C)c(C(F)(F)F)c3)ncnc2cc1OCCOC`, in experiment [1], the IC50 worked out at 115 nM. With `COCCOc1cc2ncnc(Nc3ccc(NC(=O)/C=C/CN(C)C)c(C(F)(F)F)c3)c2cc1NC(=O)/C=C/CN(C)C`, in experiment [1], the IC50 turned out to be 102 nM. Molecule `COCCOc1cc2ncnc(Nc3ccc(F)c(Cl)c3)c2cc1NC(=O)/C=C/CN(C)C1CC1` yielded an IC50 in experiment [1] of 8.9 nM. Besides, the GI50 in the experiment on NCI-H1975 came to 87.1 nM. On to `COCCOc1cc2ncnc(Nc3ccc(OCc4cccc(F)c4)cc3)c2cc1NC(=O)/C=C/CN(C)C`, for which the 50% inhibitory concentration (IC50) in experiment [1] turned out to be 91 nM. Same read-out and setting: then `C=CC(=O)Nc1cc2c(Nc3ccc(Cl)c(C(F)(F)F)c3)ncnc2cc1O[C@H]1CCOC1`, with 105 nM. The same measure, in the same setting: in the case of `COCCOc1cc2ncnc(Nc3ccc(OCc4cccc(F)c4)c(Cl)c3)c2cc1NC(=O)/C=C/CN(C)C` it was above 1000 nM. `C#Cc1cccc(Nc2ncnc3cc(O[C@H]4CCOC4)c(NC(=O)/C=C/CN4CCCCC4)cc23)c1` had an IC50 in experiment [1] of 5.3 nM. Moreover, in the experiment with NCI-H1975, the GI50 stood at 40.1 nM.

Turning to `CN(C)C/C=C/C(=O)Nc1cc2c(Nc3ccc(F)c(C#N)c3)ncnc2cc1O[C@H]1CCOC1`, the IC50 in experiment [1] stood at 147 nM.

Molecule `C#Cc1cccc(Nc2ncnc3cc(OC)c(NC(=O)/C=C/CN(C)C4CC4)cc23)c1` yielded an IC50 in experiment [1] of 3.3 nM. The GI50 in the experiment with NCI-H1975 was 70.5 nM. In the case of `COCCOc1cc2ncnc(Nc3ccc(OCc4ccccn4)c(Cl)c3)c2cc1NC(=O)/C=C/CN(C)C`, the IC50 in experiment [1] is 5.4 nM. In the case of `C=CC(=O)Nc1cc2c(Nc3ccc(OCc4ccccn4)cc3)ncnc2cc1O[C@H]1CCOC1`, the midpoint of inhibition in experiment [1], the IC50, lay at 100 nM. Against the preceding molecule, the IC50 is about 19-fold higher. For the molecule `C=CC(=O)Nc1cc2c(Nc3ccc(F)c(Cl)c3)ncnc2cc1O[C@H]1CCOC1`, in experiment [1], the half-maximal inhibitory concentration (IC50) came to 5.8 nM. For `O=C(/C=C/CN1CC[S+]([O-])CC1)Nc1cc2c(Nc3ccc(F)c(Cl)c3)ncnc2cc1O[C@H]1CCOC1`, the midpoint of inhibition in experiment [1], the IC50, lay at 109 nM. As to `COCCOc1cc2ncnc(Nc3ccc(OCc4ccccn4)cc3)c2cc1NC(=O)/C=C/CN(C)C`, in experiment [1], the IC50 came to 10 nM. Regarding `C=CC(=O)Nc1cc2c(Nc3ccc(F)c(C#N)c3)ncnc2cc1O[C@H]1CCOC1`, the midpoint of inhibition in experiment [1], the IC50, lay at 167 nM.

In experiment [1], `COCCOc1cc2ncnc(Nc3ccc(F)c(Cl)c3)c2cc1NC(=O)/C=C/CN1CC[S+]([O-])CC1` gave an IC50 of 357 nM. For `C#Cc1cccc(Nc2ncnc3cc(OC4CCN(C)CC4)c(NC(=O)/C=C/CN(C)C)cc23)c1`, the IC50 in experiment [1] amounted to 8.1 nM.

Consider `C=CC(=O)Nc1cc2c(Nc3ccc(OCc4cccc(F)c4)c(Cl)c3)ncnc2cc1OCCOC`, for which, in experiment [1], the IC50 was determined as 102 nM. Against the preceding molecule, the IC50 is about 13-fold higher. Same read-out and setting: in the case of `C#Cc1cccc(Nc2ncnc3cc(OC4CCOCC4)c(NC(=O)/C=C/CN(C)C)cc23)c1` it was 6 nM. As to `COc1cc2ncnc(Nc3ccc(F)c(Cl)c3)c2cc1NC(=O)/C=C/CN1CCCCC1` [DACOMITINIB ANHYDROUS], the GI50 in the experiment on NCI-H1975 came out at 123 nM. `COCCOc1cc2ncnc(Nc3ccc(F)c(Cl)c3)c2cc1NC(=O)/C=C/CN1CCCCC1` returned a 50% inhibitory concentration (IC50) in experiment [1] of 2.1 nM. Moreover, the GI50 in the experiment on NCI-H1975 turned out to be 92.3 nM. `CCOc1cc2ncnc(Nc3ccc(F)c(Cl)c3)c2cc1NC(=O)/C=C/CN(C1CC1)C1CC1` had a half-inhibitory concentration (IC50) in experiment [1] above 1000 nM.
